Measured values from paper PMC3776227 (Biochemical Pharmacology, 2013).

Experiments:
α3β2 GABAA receptors [1] = biological target: T1, α3β2 GABAA receptors (Rattus norvegicus, UniProt P20236+P63138); assay: Shift of the GABA concentration-response curve by 100 μM compound; type: cell-based; conditions: enhancement not significant (p > 0.05)
α1β2γ2S GABAA receptors = α1β2γ2S GABAA receptors (Rattus norvegicus, UniProt P62813+P63138); conditions: piperine data taken from the literature; cited from earlier work
α2β2 GABAA receptors = α2β2 GABAA receptors (Rattus norvegicus, UniProt P23576+P63138); assay: IGABA modulation, two-microelectrode voltage clamp, Xenopus oocytes, α2β2; type: cell-based
Summary of the method: (§1)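 Rat GABAA subunit cRNAs were injected into stage V–VI Xenopus oocytes (10–50 nl, about 300–3000 pg/nl): α1β1 at 3:1, other αβ pairs at 1:1, and γ2S-containing receptors at α:β:γ 1:1:10. Oocytes were kept 24–48 h at 18 °C in ND96 with penicillin/streptomycin. Two-electrode voltage clamp was run at −70 mV in HEPES-buffered bath (pH 7,4).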

GABAA receptors = assay: Direct activation of GABAA receptors in the absence of GABA; type: cell-based, rat; conditions: up to 300 μM, no GABA
TRPV1 channels = TRPV1 channels (Rattus norvegicus, UniProt O35433); assay: TRPV1 activation, two-microelectrode voltage clamp, Xenopus oocytes; type: cell-based
Summary of the method: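 Rat TRPV1 cRNA was injected into Xenopus oocytes, which were stored 24–48 h at 18 °C. Two-electrode voltage clamp was run at −60 mV. Test compound (3–300 μM) was applied by fast perfusion. Peak inward current was normalised to a preceding 300 μM control response to the parent test compound in the same cell. Hill fit; n = 3–10 cells.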

C57BL/6N mice [2] = assay: Open Field Test; type: in vivo
Summary of the method: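 Male C57BL/6N mice (3–6 months) were dosed i.p. with test compound or vehicle (saline, 10% DMSO, 3% Tween 80, pH 7.4) 30 min before testing. Ambulation was tracked by infrared for 10 min in a 50 × 50 × 50 cm box at 150 lx, starting in the centre. Zones: border ≤8 cm from wall, centre 20 × 20 cm. ≥8 mice; ANOVA with Bonferroni.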

α1β2 GABAA receptors = α1β2 GABAA receptors (Rattus norvegicus, UniProt P62813+P63138); assay: IGABA modulation, two-microelectrode voltage clamp, Xenopus oocytes, α1β2; type: cell-based
Summary of the method: as §1

α5β2 GABAA receptors = α5β2 GABAA receptors (Rattus norvegicus, UniProt P19969+P63138); assay: IGABA modulation, two-microelectrode voltage clamp, Xenopus oocytes, α5β2; type: cell-based
Summary of the method: as §1

C57BL/6N mice [3] = assay: Measurement of body temperature; type: in vivo; conditions: 3 h after injection, control 36.10 ± 0.10 °C
C57BL/6N mice [4] = assay: Seizure threshold, pentylentetrazole; type: in vivo; conditions: for Seizure threshold (PTZ dose): 30 min before PTZ, control 39.4 ± 2.8
C57BL/6N mice [5] = assay: Elevated Plus Maze Test; type: in vivo
Summary of the method: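 Test compound or vehicle (saline, 10% DMSO, 3% Tween 80, pH 7.4) was injected i.p. into male C57BL/6N mice (3–6 months) 30 min before a 5-min elevated plus maze trial. The maze stood 1 m high with 30 × 5 cm arms and 20 cm closed-arm walls, lit at 180 lx. Mice started in the centre facing an open arm; scoring was automated by video. ≥9 mice; ANOVA with Bonferroni.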

α1β3 GABAA receptors = α1β3 GABAA receptors (Rattus norvegicus, UniProt P62813+P63079); assay: IGABA modulation, two-microelectrode voltage clamp, Xenopus oocytes, α1β3; type: cell-based
Summary of the method: as §1

α3β2 GABAA receptors [6] = biological target: T1, α3β2 GABAA receptors; assay: IGABA modulation, two-microelectrode voltage clamp, Xenopus oocytes, α3β2; type: cell-based
Summary of the method: as §1

α1β1 GABAA receptors = α1β1 GABAA receptors (Rattus norvegicus, UniProt P15431+P62813); assay: IGABA modulation, two-microelectrode voltage clamp, Xenopus oocytes, α1β1; type: cell-based
Summary of the method: as §1

[7] = read-out: Maximum stimulation of IGABA at EC3–7

α2β2 GABAA receptors, sequence (P23576 29-451): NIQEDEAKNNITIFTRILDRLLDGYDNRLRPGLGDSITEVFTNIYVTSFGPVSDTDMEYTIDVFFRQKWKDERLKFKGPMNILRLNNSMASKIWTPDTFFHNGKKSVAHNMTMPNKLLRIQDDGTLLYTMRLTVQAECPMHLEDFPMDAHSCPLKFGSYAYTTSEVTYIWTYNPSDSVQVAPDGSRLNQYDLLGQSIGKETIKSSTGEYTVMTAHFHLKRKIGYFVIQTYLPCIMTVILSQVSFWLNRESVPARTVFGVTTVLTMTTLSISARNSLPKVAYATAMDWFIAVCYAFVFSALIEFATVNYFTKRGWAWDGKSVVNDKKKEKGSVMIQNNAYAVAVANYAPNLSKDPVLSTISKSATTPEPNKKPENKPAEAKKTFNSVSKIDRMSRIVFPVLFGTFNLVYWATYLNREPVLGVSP
α2β2 GABAA receptors, sequence (P63138 25-474 limits assumed): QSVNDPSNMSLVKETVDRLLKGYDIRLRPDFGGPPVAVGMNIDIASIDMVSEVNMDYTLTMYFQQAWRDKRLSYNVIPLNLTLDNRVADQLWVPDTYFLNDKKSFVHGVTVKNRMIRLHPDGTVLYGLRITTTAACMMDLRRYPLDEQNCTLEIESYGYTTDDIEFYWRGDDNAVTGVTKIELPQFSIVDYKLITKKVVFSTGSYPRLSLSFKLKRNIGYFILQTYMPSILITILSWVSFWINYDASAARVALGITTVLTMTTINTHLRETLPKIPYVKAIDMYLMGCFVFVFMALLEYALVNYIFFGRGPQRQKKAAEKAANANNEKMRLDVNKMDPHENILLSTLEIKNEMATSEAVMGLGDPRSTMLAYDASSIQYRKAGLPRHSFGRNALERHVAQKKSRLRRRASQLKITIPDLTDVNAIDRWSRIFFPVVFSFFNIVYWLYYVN
α5β2 GABAA receptors, sequence (P19969 26-464): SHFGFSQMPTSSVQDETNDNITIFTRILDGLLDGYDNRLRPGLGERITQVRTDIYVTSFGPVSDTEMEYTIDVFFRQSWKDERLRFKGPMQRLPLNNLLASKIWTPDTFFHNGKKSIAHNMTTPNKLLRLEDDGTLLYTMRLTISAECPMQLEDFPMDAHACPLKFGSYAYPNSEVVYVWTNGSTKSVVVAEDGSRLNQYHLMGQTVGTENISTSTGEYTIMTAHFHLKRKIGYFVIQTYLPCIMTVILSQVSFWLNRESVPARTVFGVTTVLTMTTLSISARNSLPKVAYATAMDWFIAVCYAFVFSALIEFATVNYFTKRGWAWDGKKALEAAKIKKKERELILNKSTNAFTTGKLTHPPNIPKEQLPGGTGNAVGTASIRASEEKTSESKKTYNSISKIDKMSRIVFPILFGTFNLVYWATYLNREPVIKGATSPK
α5β2 GABAA receptors, sequence (P63138 25-474 limits assumed): as the sequence (P63138 25-474 limits assumed) above
TRPV1 channels, sequence (O35433 whole entry, the tested form may be a part): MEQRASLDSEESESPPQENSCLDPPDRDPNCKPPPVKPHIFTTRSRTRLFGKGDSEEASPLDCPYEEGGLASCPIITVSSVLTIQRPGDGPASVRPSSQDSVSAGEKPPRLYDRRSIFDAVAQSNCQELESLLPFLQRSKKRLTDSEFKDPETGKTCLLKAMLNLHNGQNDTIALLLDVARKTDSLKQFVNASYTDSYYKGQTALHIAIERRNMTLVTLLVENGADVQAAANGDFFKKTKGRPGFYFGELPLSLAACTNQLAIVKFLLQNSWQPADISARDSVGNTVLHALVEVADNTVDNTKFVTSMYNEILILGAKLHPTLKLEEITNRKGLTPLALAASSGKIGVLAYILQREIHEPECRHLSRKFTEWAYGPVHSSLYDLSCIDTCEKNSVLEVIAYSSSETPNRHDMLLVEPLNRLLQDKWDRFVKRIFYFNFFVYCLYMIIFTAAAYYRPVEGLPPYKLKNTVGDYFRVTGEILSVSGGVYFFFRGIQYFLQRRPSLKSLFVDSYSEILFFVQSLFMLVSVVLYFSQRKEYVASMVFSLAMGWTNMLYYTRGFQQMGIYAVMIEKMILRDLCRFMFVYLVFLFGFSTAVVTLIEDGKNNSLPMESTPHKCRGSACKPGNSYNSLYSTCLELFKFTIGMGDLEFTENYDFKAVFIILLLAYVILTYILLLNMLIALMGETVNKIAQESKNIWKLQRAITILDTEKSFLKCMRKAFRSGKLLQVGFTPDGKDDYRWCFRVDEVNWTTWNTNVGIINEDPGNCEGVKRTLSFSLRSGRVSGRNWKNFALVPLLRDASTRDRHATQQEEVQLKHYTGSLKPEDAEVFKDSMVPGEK
α1β2 GABAA receptors, sequence (P62813 28-455): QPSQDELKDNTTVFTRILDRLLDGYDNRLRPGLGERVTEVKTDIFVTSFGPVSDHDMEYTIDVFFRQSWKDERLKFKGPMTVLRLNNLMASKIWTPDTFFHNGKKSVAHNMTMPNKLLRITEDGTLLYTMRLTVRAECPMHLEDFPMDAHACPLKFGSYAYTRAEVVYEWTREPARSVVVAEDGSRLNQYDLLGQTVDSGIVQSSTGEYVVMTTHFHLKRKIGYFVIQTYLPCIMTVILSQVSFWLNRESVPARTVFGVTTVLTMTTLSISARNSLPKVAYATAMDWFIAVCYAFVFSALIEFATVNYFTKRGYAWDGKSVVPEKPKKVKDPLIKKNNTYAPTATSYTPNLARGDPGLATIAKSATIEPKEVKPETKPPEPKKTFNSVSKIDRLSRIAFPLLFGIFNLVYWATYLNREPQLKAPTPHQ
α1β2 GABAA receptors, sequence (P63138 25-474 limits assumed): as the sequence (P63138 25-474 limits assumed) above
α1β1 GABAA receptors, sequence (P62813 28-455): as the sequence (P62813 28-455) above
α1β1 GABAA receptors, sequence (P15431 26-474): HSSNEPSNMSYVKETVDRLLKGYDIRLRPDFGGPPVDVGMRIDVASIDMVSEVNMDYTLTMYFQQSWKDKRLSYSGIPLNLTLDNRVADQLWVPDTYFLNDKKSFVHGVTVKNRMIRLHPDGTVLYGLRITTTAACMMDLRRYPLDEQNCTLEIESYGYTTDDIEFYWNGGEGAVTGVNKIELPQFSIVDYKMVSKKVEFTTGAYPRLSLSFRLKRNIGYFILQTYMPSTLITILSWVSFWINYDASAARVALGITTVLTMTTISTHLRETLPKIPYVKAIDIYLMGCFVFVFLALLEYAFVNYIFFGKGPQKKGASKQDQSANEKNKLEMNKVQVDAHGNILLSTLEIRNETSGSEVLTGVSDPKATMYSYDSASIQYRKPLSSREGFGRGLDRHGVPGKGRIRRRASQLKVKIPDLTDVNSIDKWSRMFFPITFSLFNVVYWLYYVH
α1β3 GABAA receptors, sequence (P62813 28-455): as the sequence (P62813 28-455) above
α1β3 GABAA receptors, sequence (P63079 26-473): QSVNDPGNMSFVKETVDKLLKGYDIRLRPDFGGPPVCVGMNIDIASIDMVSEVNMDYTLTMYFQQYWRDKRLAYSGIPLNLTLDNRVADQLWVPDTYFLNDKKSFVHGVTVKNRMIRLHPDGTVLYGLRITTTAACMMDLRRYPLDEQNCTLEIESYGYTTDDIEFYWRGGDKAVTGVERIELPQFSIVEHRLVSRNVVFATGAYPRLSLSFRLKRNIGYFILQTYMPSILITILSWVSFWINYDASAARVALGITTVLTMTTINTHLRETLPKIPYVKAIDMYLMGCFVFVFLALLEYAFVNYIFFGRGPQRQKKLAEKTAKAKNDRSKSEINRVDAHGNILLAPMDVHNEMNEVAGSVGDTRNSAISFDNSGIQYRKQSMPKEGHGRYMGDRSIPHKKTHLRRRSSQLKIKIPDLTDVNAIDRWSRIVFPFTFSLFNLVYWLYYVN
T1 sequence (P20236 29-493): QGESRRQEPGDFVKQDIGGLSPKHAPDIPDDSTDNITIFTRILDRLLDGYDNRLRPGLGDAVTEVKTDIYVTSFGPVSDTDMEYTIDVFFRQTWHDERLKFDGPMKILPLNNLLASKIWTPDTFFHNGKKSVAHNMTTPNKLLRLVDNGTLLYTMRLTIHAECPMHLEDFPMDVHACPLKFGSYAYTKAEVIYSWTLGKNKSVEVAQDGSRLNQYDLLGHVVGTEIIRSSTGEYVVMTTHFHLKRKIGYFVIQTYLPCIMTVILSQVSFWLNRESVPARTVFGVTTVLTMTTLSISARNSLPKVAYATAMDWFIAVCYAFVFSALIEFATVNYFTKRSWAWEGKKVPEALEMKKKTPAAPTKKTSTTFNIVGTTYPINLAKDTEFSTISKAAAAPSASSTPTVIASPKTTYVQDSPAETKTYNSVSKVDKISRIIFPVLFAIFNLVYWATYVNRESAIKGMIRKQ
T1 sequence (P63138 25-474 limits assumed): as the sequence (P63138 25-474 limits assumed) above
α1β2γ2S GABAA receptors, sequence (P62813 28-455): as the sequence (P62813 28-455) above
α1β2γ2S GABAA receptors, sequence (P63138 25-474 limits assumed): as the sequence (P63138 25-474 limits assumed) above
α1β2γ2S GABAA receptors, sequence (P18508 39-466 partner): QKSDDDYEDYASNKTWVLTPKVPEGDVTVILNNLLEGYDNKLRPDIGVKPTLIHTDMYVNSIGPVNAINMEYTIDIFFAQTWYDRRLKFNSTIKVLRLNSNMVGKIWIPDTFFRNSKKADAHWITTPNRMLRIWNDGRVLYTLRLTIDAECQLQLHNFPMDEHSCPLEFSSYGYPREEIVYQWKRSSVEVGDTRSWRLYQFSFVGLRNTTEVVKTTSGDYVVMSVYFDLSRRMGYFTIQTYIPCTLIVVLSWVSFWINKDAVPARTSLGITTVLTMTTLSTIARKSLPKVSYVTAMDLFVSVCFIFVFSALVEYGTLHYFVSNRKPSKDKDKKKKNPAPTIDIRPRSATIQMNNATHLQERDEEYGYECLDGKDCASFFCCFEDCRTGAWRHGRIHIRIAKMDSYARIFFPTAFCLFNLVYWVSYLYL

With `O=C(/C=C/C=C/c1ccc2c(c1)OCO2)N1CCCCC1` [Piperine, 1-piperoylpiperidine] as the molecule, how does the “IGABA,max in the presence of compound” value (α3β2 GABAA receptors [1]) read?
Its value is 123 ± 3%.

What about the EC50 (α1β2γ2S GABAA receptors) of the same molecule?
Its EC50 is 52.4 ± 9.4 µM.

What about the “IGABA,max” value (α1β2γ2S GABAA receptors) of the same molecule?
Its value is 302 ± 27%.

And the EC50 (α2β2 GABAA receptors)?
The EC50 was 42.8 ± 17.6 µM.

What about the Emax (α2β2 GABAA receptors; [7]) of the same molecule?
Its Emax is 248 ± 48%.

What about the “Hill coefficient (nH)” value (α2β2 GABAA receptors; α2β2, GABA EC3–7) of the same molecule?
Its value is 1.9 ± 0.5.

What about the “Activation of GABAA receptors in the absence of GABA” value (GABAA receptors) of the same molecule?
The value was “Neither piperine nor SCT-66 (up to 300 μM) activated GABAA receptors”.

And the EC50 (TRPV1 channels)?
The EC50 was 33.3 ± 0.1 µM.

What about the “Hill coefficient of TRPV1 activation” value (TRPV1 channels; 3–300 μM) of the same molecule?
Its value is 4.1 ± 0.1.

And the “Activation of TRPV1 receptors (inward currents)” value (TRPV1 channels; oocytes expressing TRPV1, up to 300 μM)?
The value was “induced marked inward currents”.

What about the “Total distance travelled (OF)” value (C57BL/6N mice [2]; 30 mg/kg bodyweight i.p., 30 min before test, 10 min test, control 39.3 ± 1.9 m) of the same molecule?
The value was 21.0 ± 3.7 m.

What about the “Reduction of ambulation compared to control (OF)” value (C57BL/6N mice [2]; 30 mg/kg i.p.) of the same molecule?
The value was “approximately 50%”.

What about the “Doses with significant reduction of ambulation (OF)” value (C57BL/6N mice [2]; i.p., 30 min before test) of the same molecule?
The value was no less than 3 mg/kg bodyweight.

What about the EC50 (α1β2 GABAA receptors) of the same molecule?
The EC50 was 50 ± 7.9 µM.

What about the Emax (α1β2 GABAA receptors; [7]) of the same molecule?
Its Emax is 271 ± 36%.

And the “Hill coefficient (nH)” value (α1β2 GABAA receptors; α1β2, GABA EC3–7)?
Its value is 1.5 ± 0.3.

What about the EC50 (α5β2 GABAA receptors) of the same molecule?
The EC50 was 47.5 ± 17.9 µM.

What about the Emax (α5β2 GABAA receptors; [7]) of the same molecule?
Its Emax is 136 ± 22%.

And the “Hill coefficient (nH)” value (α5β2 GABAA receptors; α5β2, GABA EC3–7)?
Its value is 1.7 ± 0.4.

And the Body temperature (C57BL/6N mice [3]; 10 mg/kg bodyweight i.p.)?
The Body temperature was 34.86 ± 0.29 °C.

What about the Body temperature (C57BL/6N mice [3]; 30 mg/kg bodyweight i.p.) of the same molecule?
Its Body temperature is 30.37 ± 0.84 °C.

What about the “Seizure threshold (PTZ dose)” value (C57BL/6N mice [4]; 3 mg/kg bodyweight i.p.) of the same molecule?
The value was 46.2 ± 5.4 mg/kg bodyweight PTZ.

What about the “Seizure threshold (PTZ dose)” value (C57BL/6N mice [4]; 30 mg/kg bodyweight i.p.) of the same molecule?
The value was 30.3 ± 3.4 mg/kg bodyweight PTZ.

What about the “Effect on seizure threshold” value (C57BL/6N mice [4]; doses below 3 mg/kg bodyweight i.p.) of the same molecule?
The value was “did not affect seizure threshold”.

And the “Vasodilatory effects during PTZ tail-vein infusion” value (C57BL/6N mice [4]; doses of 10–30 mg/kg, data not shown)?
The value was “observed vasodilatory effects”.

And the “Time spent in the open arms (OA) in % of total time (EPM)” value (“Time spent in the open arms (OA) in %” below) (C57BL/6N mice [5]; 0.1 mg/kg bodyweight i.p., vs saline-treated control)?
The value was “did not significantly differ”.

And the “Time spent in the open arms (OA) in %” value (C57BL/6N mice [5]; 0.3 mg/kg bodyweight i.p., 30 min before test, control 28.6 ± 2.1%)?
Its value is 43.0 ± 4.2%.

And the “Effect on ambulation (EPM total distance)” value (C57BL/6N mice [5]; 1 mg/kg bodyweight i.p.)?
The value was “significantly reduced ambulation”.

And the “Time spent in the open arms (OA) in %” value (C57BL/6N mice [5]; 1 mg/kg bodyweight i.p., 30 min before test, control 28.6 ± 2.1%)?
The value was 45.7 ± 6.3%.

What about the “Number of closed arm (CA) entries (EPM)” value (C57BL/6N mice [5]; doses ≥0.3 mg/kg bodyweight i.p.) of the same molecule?
Its value is “dropped significantly”.

And the EC50 (α1β3 GABAA receptors)?
The EC50 was 48.3 ± 7.3 µM.

And the Emax (α1β3 GABAA receptors; [7])?
The Emax was 332 ± 64%.

What about the “Hill coefficient (nH)” value (α1β3 GABAA receptors; α1β3, GABA EC3–7) of the same molecule?
The value was 1.5 ± 0.3.

What about the EC50 (α3β2 GABAA receptors [6]) of the same molecule?
Its EC50 is 59.6 ± 12.3 µM.

And the Emax (α3β2 GABAA receptors [6]; [7])?
Its Emax is 375 ± 51%.

And the “Hill coefficient (nH)” value (α3β2 GABAA receptors [6]; α3β2, GABA EC3–7)?
The value was 1.4 ± 0.2.

What about the EC50 (α1β1 GABAA receptors) of the same molecule?
The EC50 was 57.6 ± 4.2 µM.

And the Emax (α1β1 GABAA receptors; [7])?
Its Emax is 171 ± 22%.

And the “Hill coefficient (nH)” value (α1β1 GABAA receptors; α1β1, GABA EC3–7)?
Its value is 1.4 ± 0.2.
